Source: ChEMBL document CHEMBL4622936, “Discovery of the potent non-steroidal glucocorticoid receptor modulator BAY 1003803 as clinical candidate” (Bioorg Med Chem Lett, 2020)
pEC50, pIC50: −log10 of the molar value. Each block holds one compound with its values, some of them ahead of it.

What was measured:
THP-1 [1] = assay: Immunomodulatory activity in human THP1 cells assessed as reduction in LPS-induced IL-8 production relative to control; assay type: functional
[2] = Lipophilicity, logP of compound; assay type: physicochemical; settings: octanol/water
[3] = Inhibition of collagenase (unknown origin) transfected in human HeLa cells by luciferase reporter gene assay; assay type: cell-based
THP-1 [4] = assay: Immunomodulatory activity in human THP1 cells assessed as reduction in LPS-induced IL-8 production; assay type: functional, cell-based
Summary of the method: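 Human promyeloid THP-1 cells were stimulated with lipopolysaccharide to induce IL-8 synthesis, and inhibition of IL-8 production by the test compound was measured.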

HeLa = assay: Inhibition of collagenase (unknown origin) transfected in human HeLa cells by luciferase reporter gene assay relative to control; assay type: cell-based
[5] = Mutagenicity in Salmonella typhimurium by Ames test; assay type: toxicity; settings: salmonella enterica subsp. enterica serovar typhimurium
[6] = Clearance in female Beagle dog blood at 1 mg/kg, iv; assay type: ADME, organism-based, Canis lupus familiaris; settings: whole blood
PBMC [7] = assay: Inhibition of PHA-induced IL2 release in human PBMC cells relative to control; assay type: functional
[8] = Drug metabolism in dog Hepatocyte assessed as demethylation product M-4 formation; assay type: ADME, cell-based, Canis lupus familiaris; settings: hepatocytes
[9] = Apparent permeability from apical to basolateral side in human Caco2 cells; assay type: ADME, cell-based; settings: Caco-2
Summary of the method: (§1)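 Caco-2 monolayers. Apparent permeability (Papp) was measured from the apical to the basolateral compartment and also in the reverse direction. Efflux ratio is Papp B→A divided by Papp A→B.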

PBMC [10] = assay: Inhibition of PHA-induced IL4 release in human PBMC cells; assay type: functional, cell-based
Summary of the method: (§2)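 Primary human peripheral blood mononuclear cells were stimulated with LPS (IL-12p40, TNFα) or PHA (IFNγ, IL-2, IL-4). Cytokine release was measured with test compound, and clobetasol and dexamethasone were run in parallel as reference glucocorticoids.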

[11] = Drug metabolism in human Hepatocyte assessed as demethylation product M-1 formation; assay type: ADME, cell-based; settings: hepatocytes
PBMC [12] = assay: Inhibition of LPS-induced TNFalpha release in human PBMC cells relative to control; assay type: functional
[13] = Volume of distribution at steady state in female Beagle dog blood at 1 mg/kg, iv; assay type: ADME, organism-based, Canis lupus familiaris; settings: whole blood, read-out: Vdss
PBMC [14] = assay: Inhibition of LPS-induced IL12p40 release in human PBMC cells; assay type: functional, cell-based; summary of the method: as §2
[15] = Drug metabolism in human Hepatocyte assessed as demethylation product M-5 formation; assay type: ADME, cell-based; settings: hepatocytes
[16] = Clearance in female Wistar rat blood at 5 mg/kg, iv; assay type: ADME, organism-based; settings: whole blood
[17] = Terminal half life in female Beagle dog blood at 1 mg/kg, iv; assay type: ADME, organism-based, Canis lupus familiaris; settings: whole blood, read-out: beta t1/2 (converted)
PBMC [18] = assay: Inhibition of LPS-induced IL12p40 release in human PBMC cells relative to control; assay type: functional
[19] = Metabolic stability in rat Hepatocyte assessed as intrinsic clearance; assay type: ADME, cell-based; settings: hepatocytes, read-out: CLH (converted)
[20] = Drug metabolism in rat Hepatocyte assessed as demethylation product M-2 formation; assay type: ADME, cell-based; settings: hepatocytes
[21] = Drug metabolism in human Hepatocyte assessed as demethylation product M-4 formation; assay type: ADME, cell-based; settings: hepatocytes
[22] = Clearance in female Wistar rat plasma at 5 mg/kg, iv; assay type: ADME, organism-based
PBMC [23] = assay: Inhibition of PHA-induced IL2 release in human PBMC cells; assay type: functional, cell-based; summary of the method: as §2
PBMC [24] = assay: Inhibition of PHA-induced IL4 release in human PBMC cells relative to control; assay type: functional
[25] = Terminal half life in female Wistar rat blood at 5 mg/kg, iv; assay type: ADME, organism-based; settings: whole blood, read-out: beta t1/2 (converted)
PBMC [26] = assay: Inhibition of LPS-induced TNFalpha release in human PBMC cells; assay type: functional, cell-based; summary of the method: as §2
[27] = Efflux ratio of apparent permeability from apical to basolateral side in human Caco2 cells; assay type: ADME, cell-based; settings: Caco-2; summary of the method: as §1
[28] = Metabolic stability in human Hepatocyte assessed as intrinsic clearance; assay type: ADME, cell-based; settings: hepatocytes, read-out: CLH (converted)
[29] = Clearance in female Beagle dog plasma at 1 mg/kg, iv; assay type: ADME, organism-based, Canis lupus familiaris
[30] = Drug metabolism in rat Hepatocyte assessed as demethylation product M-4 formation; assay type: ADME, cell-based; settings: hepatocytes
[31] = Drug metabolism in rat Hepatocyte assessed as demethylation product M-3 formation; assay type: ADME, cell-based; settings: hepatocytes
[32] = Drug metabolism in rat Hepatocyte assessed as demethylation product M-1 formation; assay type: ADME, cell-based; settings: hepatocytes
PBMC [33] = assay: Inhibition of PHA-induced IFNgamma release in human PBMC cells relative to control; assay type: functional
[34] = Volume of distribution at steady state in female Wistar rat blood at 5 mg/kg, iv; assay type: ADME, organism-based; settings: whole blood, read-out: Vdss
PBMC [35] = assay: Inhibition of PHA-induced IFNgamma release in human PBMC cells; assay type: functional, cell-based; summary of the method: as §2
[36] = Drug metabolism in dog Hepatocyte assessed as demethylation product M-1 formation; assay type: ADME, cell-based, Canis lupus familiaris; settings: hepatocytes
[37] = Metabolic stability in dog Hepatocyte assessed as intrinsic clearance; assay type: ADME, cell-based, Canis lupus familiaris; settings: hepatocytes, read-out: CLH (converted)

logP [2]: 5.3 | pEC50 [3]: 7.40 | pIC50 (THP-1 [4]): 8.30
SMILES: COc1ccc([C@H](Nc2cccc3nc(C)ccc23)[C@](O)(CN(C)C)C(F)(F)F)c(Cl)c1F
Emax (THP-1 [1]): 77% | Emax (HeLa): 66%

logP [2]: 5.3 | pEC50 [3]: 8.90 | pIC50 (THP-1 [4]): 8.80
SMILES: CCSC[C@@](O)([C@@H](Nc1cccc2nc(C)ccc12)c1ccc(Cl)c(F)c1OC)C(F)(F)F
Emax (THP-1 [1]): 82% | Emax (HeLa): 66%

logP [2]: 4.8 | pEC50 [3]: 7.90 | pIC50 (THP-1 [4]): 8.60
SMILES: CCSC[C@@](O)([C@@H](Nc1cccc2nc(C)ccc12)c1ccc(C)cc1)C(F)(F)F
Emax (THP-1 [1]): 87% | Emax (HeLa): 66%

clearance [6]: 20 mL/min/kg | Drug metabolism [8]: Metabolite_Notdetected | Papp A→B [9]: 1.9 ×10⁻⁶ cm/s | Drug metabolism [11]: Metabolite_Detected | Vd [13]: 2.1 L/kg | Drug metabolism [15]: Metabolite_Detected | clearance [16]: 60 mL/min/kg | half-life [17]: 1.3 h | CLint scaled [19]: 12 mL/min/kg | Drug metabolism [20]: Metabolite_Detected | Drug metabolism [21]: Metabolite_Detected | clearance [22]: 50 mL/min/kg | logP [2]: 3.3 | half-life [25]: 1.9 h | pEC50 [3]: 9.10 | efflux ratio [27]: 0.5 | CLint scaled [28]: 15.7 mL/min/kg | clearance [29]: 20 mL/min/kg | Drug metabolism [30]: Metabolite_Detected | Drug metabolism [31]: Metabolite_Detected | Drug metabolism [32]: Metabolite_Detected | pIC50 (THP-1 [4]): 9.40 | Vd [34]: 7 L/kg | Drug metabolism [36]: Metabolite_Detected | CLint scaled [37]: 21.7 mL/min/kg
SMILES: COC[C@@](O)([C@@H](Nc1cc(F)cc2[nH]c(=O)ccc12)c1ccc(OC)c(F)c1Cl)C(F)(F)F
Efficacy (PBMC [7]): 95% | pIC50 (PBMC [10]): 9.38 | Emax (THP-1 [1]): 95% | Efficacy (PBMC [12]): 98% | pIC50 (PBMC [14]): 9.12 | Efficacy (PBMC [18]): 96% | pIC50 (PBMC [23]): 9.06 | Efficacy (PBMC [24]): 99% | pIC50 (PBMC [26]): 9.04 | Efficacy (PBMC [33]): 96% | pIC50 (PBMC [35]): 9.15 | Emax (HeLa): 85%

logP [2]: 4.5 | pEC50 [3]: 9.60 | pIC50 (THP-1 [4]): 9.90
SMILES: COc1ccc([C@H](Nc2cccc3nc(C)ccc23)[C@](O)(CSC)C(F)(F)F)c(Cl)c1F
Emax (THP-1 [1]): 98% | Emax (HeLa): 89%

logP [2]: 3.4 | pEC50 [3]: 7.60 | pIC50 (THP-1 [4]): 7.70
SMILES: CCSC[C@@](O)([C@@H](Nc1cccc2nc(C)ccc12)c1ccc(Cl)c(F)c1O)C(F)(F)F
Emax (THP-1 [1]): 107% | Emax (HeLa): 102%

logP [2]: 4.4 | pEC50 [3]: 8.00 | pIC50 (THP-1 [4]): 8.30
SMILES: CCSC[C@@](O)([C@@H](Nc1cccc2nc(C)ccc12)c1ccc(F)cc1OC)C(F)(F)F
Emax (THP-1 [1]): 78% | Emax (HeLa): 72%

logP [2]: 4.9 | pEC50 [3]: 9.20 | pIC50 (THP-1 [4]): 9.80
SMILES: CCSC[C@@](O)([C@@H](Nc1cccc2nc(C)ccc12)c1ccc(OC)c(F)c1Cl)C(F)(F)F
Emax (THP-1 [1]): 91% | Emax (HeLa): 87%

The next lines start with the compound.

SMILES: CCSC[C@@](O)([C@@H](Nc1cccc2nc(C)ccc12)c1ccc(OC)c(F)c1)C(F)(F)F
Emax (THP-1 [1]): 82% | logP [2]: 4.1 | pEC50 [3]: 8.20 | pIC50 (THP-1 [4]): 8.30 | Emax (HeLa): 77%

SMILES: Nc1cccc2c(=O)[nH]ccc12
Activity [5]: Toxic

SMILES: CC[C@H]1c2c(cc(F)c(F)c2O)[C@H](Nc2cccc3[nH]c(=O)ccc23)[C@@](O)(C(F)(F)F)C1OC (stereo partly drawn)
Emax (THP-1 [1]): 78% | logP [2]: 3.1 | pEC50 [3]: 8.00 | pIC50 (THP-1 [4]): 8.20 | Emax (HeLa): 29%

SMILES: C[C@H]1C[C@H]2[C@@H]3CCC4=CC(=O)C=C[C@]4(C)[C@@]3(F)[C@@H](O)C[C@]2(C)[C@@]1(O)C(=O)CCl [CLOBETASOL]
Efficacy (PBMC [7]): 97% | pIC50 (PBMC [10]): 10.15 | Efficacy (PBMC [12]): 102% | pIC50 (PBMC [14]): 9.85 | Efficacy (PBMC [18]): 98% | pIC50 (PBMC [23]): 9.85 | Efficacy (PBMC [24]): 99% | pIC50 (PBMC [26]): 9.64 | Efficacy (PBMC [33]): 101% | pIC50 (PBMC [35]): 9.80

SMILES: CCSC[C@@](O)([C@@H](Nc1cc(F)cc2[nH]c(=O)ccc12)c1ccc(OC)c(F)c1Cl)C(F)(F)F
Emax (THP-1 [1]): 93% | logP [2]: 4.3 | pEC50 [3]: 8.50 | pIC50 (THP-1 [4]): 8.80 | Emax (HeLa): 92%
